TCR-CD3 inh – inhibitors of human TCR-CD3 interaction, primary screen, biochemical, fluorescence, TAMRA-labeled TCR probe; inhibition, % at 9.4 µM; T-cell receptor (TCR); AID 651800, 2012; hit rate 0.37% among 360,000;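 further: recombinant mutant TCR 2C K166C tagged with TAMRA read by polarization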
PAD4 inh – human PAD4 inhibitors, primary screen, biochemical, fluorescence polarization, 1536-well format; inhibition, % at 6.36 µM; Protein-arginine deiminase type-4 (Homo sapiens), Q9UM07; hit rate 0.41% among 330,000; recombinant PAD4, RCA probe fluorescence polarization;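 active means percent inhibition above a cutoff equal to the mean of all tested compounds plus 3 SD, cut at about 15% in these data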
Target sequence (Q9UM07 whole entry, looked up): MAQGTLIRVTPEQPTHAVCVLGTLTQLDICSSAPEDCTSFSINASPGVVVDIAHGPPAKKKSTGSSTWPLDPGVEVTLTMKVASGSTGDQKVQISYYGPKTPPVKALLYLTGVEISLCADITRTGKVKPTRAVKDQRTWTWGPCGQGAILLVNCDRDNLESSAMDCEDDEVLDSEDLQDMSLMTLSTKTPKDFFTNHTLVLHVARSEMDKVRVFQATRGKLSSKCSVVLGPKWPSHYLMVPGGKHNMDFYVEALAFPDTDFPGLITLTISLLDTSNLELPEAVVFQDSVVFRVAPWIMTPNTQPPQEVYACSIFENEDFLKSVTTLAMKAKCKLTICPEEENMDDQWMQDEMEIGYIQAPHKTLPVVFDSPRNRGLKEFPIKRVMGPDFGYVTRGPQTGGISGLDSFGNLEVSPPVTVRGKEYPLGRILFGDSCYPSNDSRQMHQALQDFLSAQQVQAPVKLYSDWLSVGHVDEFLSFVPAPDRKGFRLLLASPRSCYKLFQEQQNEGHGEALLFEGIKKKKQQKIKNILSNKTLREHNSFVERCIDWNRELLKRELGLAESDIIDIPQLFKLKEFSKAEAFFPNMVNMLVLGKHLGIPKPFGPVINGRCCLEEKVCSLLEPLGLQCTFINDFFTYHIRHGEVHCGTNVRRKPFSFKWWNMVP
PRMT1 FP inh – PRMT1 methyltransferase inhibitors, primary screen, biochemical, fluorescence polarization; recombinant PRMT1, activity-based probe fluorescence polarization; inhibition, % at 2.79 µM; hit rate 1.3% among 370,000; Protein arginine N-methyltransferase 1 (Homo sapiens), Q99873;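 active means inhibition above about 21% made by adding two undisclosed values, limit read from the data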
HTRA1 inhibitor – HTRA1 serine protease inhibitors, primary screen, biochemical, fluorescence polarization, HTS | Q92743 | recombinant HTRA1, FP-rhodamine activity-based probe | inhibition, % at 5.96 µM | hit rate 0.5% among 340,000; in the data active means inhibition above about 36%
ABHD4 inh – ABHD4 inhibitors, primary screen, biochemical, fluorescence polarization, mouse; inhibition, % at 8.92 µM; hit rate 0.54% among 370,000; AID 720543, 2013; purified mABHD4, FP-Rh probe fluorescence polarization; (Lyso)-N-acylphosphatidylethanolamine lipase (Mus musculus), Q8VD66;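 active means inhibition exceeding the mean over every tested compound plus 3 SD, cut at about 30% in these data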
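Assay system: wild-type mouse ABHD4 protein; compound: single nominal dose of 8.92 µM, 0.89% DMSO final; schedule: 45 min + 60 min at 25 °C; measured by: FP readout, ex 525 nm / em 598 nm; evaluation: % inhibition of FP-Rh probe binding versus controls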
SIAE inh – human SIAE inhibitors, primary screen, biochemical, fluorescence polarization, FP-Rh probe, 1536-well HTS; SIAE FP-Rh probe binding; inhibition, % at 9.66 µM; hit rate 0.69% among 370,000;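 active means inhibition above a cutoff: mean of compounds within the control limits plus 3 SD of those, cut at about 17% in these data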
PAD4 FP conf – human PAD4 inhibitors, confirmation, biochemical, fluorescence polarization; shares compounds with PAD4 inh; recombinant PAD4, RCA probe fluorescence polarization; inhibition, % at 6.36 µM; hit rate 28% among 1,200; AID 488796, 2010;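 active means mean inhibition across replicates above the hit cutoff set by the earlier primary screen, cut at about 15% in these data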;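 further: inhibitors block active-site labeling by the probe so polarization falls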
HTRA1 inh conf – HTRA1 protease inhibitors, retest, confirmation, biochemical, fluorescence polarization; shares compounds with HTRA1 inhibitor; recombinant HTRA1, FP-rhodamine activity-based probe; inhibition, % at 5.96 µM; hit rate 66% among 1,600; AID 540248, 2011;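 active means mean inhibition over three repeats above a set limit taken from the earlier primary screen, cut at about 37% in these data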;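 further: inhibitors block probe binding so polarization drops and inhibition rises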
BSA TAMRA ctr – compounds interfering with TAMRA-BSA probe, counter-screen for TCR-CD3 interaction inhibitor project, biochemical, fluorescence, TAMRA-labeled BSA | shares compounds with TCR-CD3 inh | TAMRA-labeled BSA probe fluorescence counterscreen | inhibition, % at 9.4 µM | hit rate 10% among 1,200; in the data active means inhibition above about 23%
TCR-CD3 conf – TCR-CD3 interaction inhibitors, retest, confirmation, biochemical, fluorescence, TAMRA-labeled TCR probe; shares compounds with TCR-CD3 inh; TAMRA-labeled TCR probe fluorescence binding assay; inhibition, % at 9.4 µM; hit rate 48% among 1,200; AID 652036, 2013
mABHD4 conf – ABHD4 inhibitors, retest, confirmation, biochemical, fluorescence polarization, mouse. shares compounds with ABHD4 inh. purified mABHD4, FP-Rh probe fluorescence polarization. inhibition, % at 8.92 µM. hit rate 55% among 1,800. AID 720658, 2013;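 active means mean inhibition across replicates above the hit cutoff set in the primary screen, cut at about 30% in these data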
SIAE confirm – human SIAE inhibitors, retest, confirmation, biochemical, fluorescence polarization, FP-Rh probe, triplicate; shares compounds with SIAE inh; SIAE FP-Rh activity-based probe; inhibition, % at 9.66 µM; hit rate 13% among 2,300; AID 1117263, 2014;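 active means mean inhibition of the replicates above the hit cutoff set in the primary screen, cut at about 17% in these data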;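 further: inhibitors lower polarization as more probe stays unbound to SIAE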
Large screens that a line does not name were inactive (follow-up assays come after a bar, where shown). Most compounds without a hit are left out; they make up all but 2.9% or so of the library. Unless noted, no stated cut-off is given here; in the data, active means inhibition above about 19%; inactive means the rest.

C=CCN(C)C(C#Cc1ccccc1)c1ccccc1C(F)(F)F (stereo not given)	none (no result: TCR-CD3 inh, PAD4 inh, HTRA1 inhibitor)
CCN1/C(=C/C=C/c2oc3ccc(-c4ccccc4)cc3[n+]2CC)Oc2ccc(-c3ccccc3)cc21	TCR-CD3 inh 105, PAD4 inh 63, HTRA1 inhibitor 114, ABHD4 inh 72, SIAE inh 68 | PAD4 FP conf 45 | HTRA1 inh conf 108 | BSA TAMRA ctr 152 | TCR-CD3 conf 58 | mABHD4 conf 89 | SIAE confirm inactive
O=S(=O)(c1ccccc1F)n1c(CN2CCOCC2)nc2ccccc21	none (no result: TCR-CD3 inh, PAD4 inh, HTRA1 inhibitor)
COc1ccccc1NC(=O)c1ccccc1NC(=O)c1ccccn1	none (no result: PAD4 inh)
Cc1ccc(S(=O)(=O)N(C(=O)c2ccco2)c2cc3sc(=O)oc3c3ccccc23)cc1	PAD4 inh 21, PRMT1 FP inh 84, ABHD4 inh 50, SIAE inh 34 | PAD4 FP conf inactive | mABHD4 conf inactive | SIAE confirm inactive
O=C(C1CCN(c2nc(-c3ccc(Br)cc3)cs2)CC1)N1CCNCC1	none (no result: TCR-CD3 inh, PAD4 inh, HTRA1 inhibitor)
Cc1nc2ccc(N)cc2s1	none
Cc1cccc(-n2ccc(=O)c(C(=O)Nc3ccc(S(=O)(=O)Nc4nccs4)cc3)n2)c1	none
COc1ccc(OC)c2c1C(=O)c1ccccc1C2=O	PAD4 inh 41, PRMT1 FP inh 52, SIAE inh 24 (no result: HTRA1 inhibitor) | PAD4 FP conf 38 | SIAE confirm inactive
Cc1ccc(C2CC(=O)Oc3cc(O)ccc32)cc1 (stereo not given)	PAD4 inh 60, ABHD4 inh 55, SIAE inh 19 | PAD4 FP conf 63 | mABHD4 conf 44 | SIAE confirm inactive
COc1ccc(N2CCN(CCCNC(=O)CCc3cccc(Cl)c3)CC2)cc1	none (no result: TCR-CD3 inh, PAD4 inh, HTRA1 inhibitor)
COC(=O)[C@H](CC(C)C)N(Cc1cn(Cc2ccc(C)cc2)nn1)S(=O)(=O)c1ccc(F)cc1Br	none (no result: TCR-CD3 inh, PAD4 inh, HTRA1 inhibitor)
Oc1c(Br)cc(Br)cc1C=Nc1cccc2ncccc12	PAD4 inh 37, SIAE inh 22 | PAD4 FP conf inactive | SIAE confirm inactive
Cc1cc(O)ccc1N=Cc1c(C(F)(F)F)[nH][nH]c1=O	TCR-CD3 inh 84, PAD4 inh 98, PRMT1 FP inh 25, HTRA1 inhibitor 104, ABHD4 inh 109, SIAE inh 73 | PAD4 FP conf inactive | HTRA1 inh conf inactive | BSA TAMRA ctr 30 | TCR-CD3 conf inactive | mABHD4 conf inactive | SIAE confirm inactive
CC(C)C[C@@H](CN1CCCC1CN1C(=S)NC[C@@H]1Cc1ccccc1)N1C[C@H](Cc2ccccc2)N(CC2CCCCC2)C1=S (stereo not given in full)	none (no result: PAD4 inh, HTRA1 inhibitor)
CCCCC(=Nc1ccc(N)cc1)C1=C(O)C(C(=O)OC)C(C)(C)CC1=O (stereo not given)	TCR-CD3 inh 50, PAD4 inh 75, HTRA1 inhibitor 64, ABHD4 inh 72, SIAE inh 44 | PAD4 FP conf inactive | HTRA1 inh conf inactive | BSA TAMRA ctr inactive | TCR-CD3 conf inactive | mABHD4 conf inactive | SIAE confirm inactive
CC(NC(=O)Nc1ccc(O)cc1)(C(F)(F)F)C(F)(F)F	TCR-CD3 inh 54, PAD4 inh 64, ABHD4 inh 66, SIAE inh 26 | PAD4 FP conf inactive | BSA TAMRA ctr inactive | TCR-CD3 conf inactive | mABHD4 conf inactive | SIAE confirm inactive
Cc1ccc2oc(C(=O)Nc3ccc(S(=O)(=O)Nc4onc(C)c4C)cc3)c(C)c2c1	none
N/C(Cc1nc2ccccc2s1)=N\O	none
Nc1ccc(O)c2c1C(=O)c1ccccc1C2=O	TCR-CD3 inh 43, PAD4 inh 49, HTRA1 inhibitor 88, ABHD4 inh 87, SIAE inh 55 | PAD4 FP conf 41 | HTRA1 inh conf 96 | BSA TAMRA ctr 24 | TCR-CD3 conf 27 | mABHD4 conf 74 | SIAE confirm 54
COc1ccc(N)c2c1C(=O)c1ccccc1C2=O	PAD4 inh 33, HTRA1 inhibitor 38, ABHD4 inh 44, SIAE inh 20 | PAD4 FP conf inactive | HTRA1 inh conf inactive | mABHD4 conf inactive | SIAE confirm inactive
COCCNC(=O)CC(c1ccccc1)c1ccccc1	none
COC(=O)c1ccccc1-c1c2ccc(=N)cc-2oc2cc(N)ccc12	TCR-CD3 inh active, PAD4 inh active, PRMT1 FP inh active, HTRA1 inhibitor 136, ABHD4 inh active, SIAE inh active | PAD4 FP conf 145 | HTRA1 inh conf 142 | BSA TAMRA ctr active | TCR-CD3 conf active | mABHD4 conf 183 | SIAE confirm active
Cc1cc2cc(CNC(=O)COc3ccccc3)ccc2n1C	TCR-CD3 inh 27, PAD4 inh 33, HTRA1 inhibitor 45, ABHD4 inh 32 | PAD4 FP conf inactive | HTRA1 inh conf inactive | BSA TAMRA ctr inactive | TCR-CD3 conf inactive | mABHD4 conf inactive
